The results in this text go back to ChEMBL document CHEMBL1759937, “Pyridinesulfonylureas and pyridinesulfonamides as selective bombesin receptor subtype-3 (BRS-3) agonists” (Bioorg Med Chem Lett, 2011).

The structures appear in SMILES notation.

As a reminder, the EC50 is the concentration that produces a half-maximal response. Read a high EC50 as weaker potency. One may read the IC50 as the midpoint of a concentration-inhibition curve. Broadly, the MRT is the average time that molecules of a dose stay in the body. One may read the Cmax as the peak of the concentration-time curve. The term half-life denotes how long it takes for the measured level to halve. Read a high half-life as slow decline. By bioavailability is commonly meant dose-corrected exposure relative to a reference, in per cent. A lower bioavailability goes with little systemic uptake.

Series [1] deals with Gastrin-releasing peptide receptor (Homo sapiens) (UniProt P30550).
Chain of Gastrin-releasing peptide receptor (Homo sapiens) (P30550 whole entry, looked up): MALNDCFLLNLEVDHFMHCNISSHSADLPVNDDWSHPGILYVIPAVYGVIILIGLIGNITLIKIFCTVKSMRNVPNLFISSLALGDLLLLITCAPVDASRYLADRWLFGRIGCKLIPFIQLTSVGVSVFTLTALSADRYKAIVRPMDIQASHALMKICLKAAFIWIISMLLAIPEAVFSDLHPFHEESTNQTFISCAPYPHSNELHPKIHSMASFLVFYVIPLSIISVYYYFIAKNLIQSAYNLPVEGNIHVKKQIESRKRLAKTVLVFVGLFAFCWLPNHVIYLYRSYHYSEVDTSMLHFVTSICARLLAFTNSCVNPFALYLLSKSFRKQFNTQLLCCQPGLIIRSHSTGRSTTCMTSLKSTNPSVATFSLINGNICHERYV
Series [2] concerns the target Neuromedin-B receptor (Homo sapiens) (UniProt P28336).
Series [3] deals with T1, Bombesin receptor subtype-3 (Homo sapiens, UniProt P32247).
T1 sequence (P32247 whole entry): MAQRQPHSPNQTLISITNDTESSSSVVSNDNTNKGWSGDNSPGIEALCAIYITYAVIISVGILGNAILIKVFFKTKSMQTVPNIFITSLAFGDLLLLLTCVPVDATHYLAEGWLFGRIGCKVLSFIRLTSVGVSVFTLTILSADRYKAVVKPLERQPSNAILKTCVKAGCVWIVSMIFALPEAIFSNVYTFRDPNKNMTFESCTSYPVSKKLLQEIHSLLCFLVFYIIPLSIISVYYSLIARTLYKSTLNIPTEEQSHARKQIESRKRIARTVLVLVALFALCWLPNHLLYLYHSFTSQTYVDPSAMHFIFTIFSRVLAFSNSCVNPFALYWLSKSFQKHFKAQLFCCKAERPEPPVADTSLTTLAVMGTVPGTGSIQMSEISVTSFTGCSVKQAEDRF

Series [4] has as its target T1, Bombesin receptor subtype-3. The experiment in a line: Agonist activity at human BRS3 expressed in HEK293AEQ cells using 10 uM dy-peptide by bioluminescence assay.
The nature of series [5]: Mean residence time in Sprague-Dawley rat at 1 mg/kg, iv or 4 mg/kg, po. The note with it: in vivo. Type of series: ADME, organism-based. The procedure, abridged: (§1)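 Male Sprague–Dawley rats. Blood collected at various time points into lithium heparin tubes and centrifuged; plasma stored at -70 °C until analysis. Plasma extracted by protein precipitation and quantified by LC/MS/MS.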

A short description of series [6]: Volume of distribution at steady state in Sprague-Dawley rat at 1 mg/kg, iv or 4 mg/kg, po. Type of series: ADME, organism-based. Particulars: in vivo, read-out: Vdss. Summed up:
as §1

Series [7] can be described thus: Cmax in Sprague-Dawley rat at 1 mg/kg, iv or 4 mg/kg, po by LC/MS/MS. Particulars: in vivo. Type of series: ADME, organism-based. Summed up: as §1
Series [8] is described as follows: Half life in Sprague-Dawley rat at 1 mg/kg, iv or 4 mg/kg, po. Particulars: in vivo. The format is ADME, organism-based. Summed up: as §1
A short description of series [9]: Bioavailability in Sprague-Dawley rat at 1 mg/kg, iv or 4 mg/kg, po. Type of series: ADME, organism-based. The note with it: in vivo. Summed up:
as §1

Series [10] is described as follows: Plasma clearance in Sprague-Dawley rat at 1 mg/kg, iv or 4 mg/kg, po. Type of series: ADME, organism-based. Summed up: as §1

Chain of Neuromedin-B receptor (Homo sapiens) (P28336 whole entry, looked up): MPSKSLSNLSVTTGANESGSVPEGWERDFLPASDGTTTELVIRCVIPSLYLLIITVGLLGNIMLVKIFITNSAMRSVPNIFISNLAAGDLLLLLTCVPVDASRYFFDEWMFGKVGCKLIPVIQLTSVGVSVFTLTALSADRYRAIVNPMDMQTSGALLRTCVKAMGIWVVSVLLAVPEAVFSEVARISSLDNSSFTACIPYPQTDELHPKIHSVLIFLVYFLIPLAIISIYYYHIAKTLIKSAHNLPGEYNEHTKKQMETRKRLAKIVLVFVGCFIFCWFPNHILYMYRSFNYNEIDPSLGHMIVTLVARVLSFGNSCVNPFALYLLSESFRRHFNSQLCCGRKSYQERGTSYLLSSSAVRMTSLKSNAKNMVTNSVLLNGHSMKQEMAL

`CC(C)(C)NC(=O)NS(=O)(=O)c1cnccc1NC1CC2CCC1C2` (stereo unspecified): the EC50 in [1] and in series [2] was above 10000 nM in each case.

`CC(C)NC(=O)NS(=O)(=O)c1cnccc1NC1CC2CCC1C2` (stereo unspecified) displayed an IC50 in [3] of 600 nM. Besides, the EC50 in series [4] amounted to 220 nM.

In turn, `CCC(C)(C)NC(=O)NS(=O)(=O)c1cnccc1NC1CC2CCC1C2` (racemic) yielded an MRT in series [5] of 11.4 min. Besides, in series [6], the Vd came to 0.3 L/kg. For the same molecule, in series [7], the concentration peaked (Cmax) at 2 µM. In series [8], this molecule showed a half-life of 15 min. The molecule further registered a bioavailability in series [9] of 41%. In series [10], this molecule had a clearance of 26 mL/min/kg.

The molecule `CC(C)(C)NC(=O)NS(=O)(=O)c1cnccc1NC1CC2CCC1C2` (racemic) had an MRT in series [5] of 39.6 min. Also, the Vd in series [6] was 0.57 L/kg. The Cmax in series [7] worked out at 7 µM. In addition, the half-life in [8] is 288 min. The molecule also displayed a bioavailability in [9] of 100%. In [10], this molecule came in with a clearance of 14 mL/min/kg.
